# From ChEMBL document CHEMBL1143847, “Competitive inhibitors of the CphA metallo-beta-lactamase from Aeromonas hydrophila” (Antimicrob Agents Chemother, 2007)
# What was measured:
# Beta-lactamase [1] = molecular target: T1, Beta-lactamase (Aeromonas hydrophila, UniProt Q44079); assay: Inhibition of Aeromonas hydrophila beta lactamase CphA by competitive inhibition assay
# Beta-lactamase [2] = molecular target: T1, Beta-lactamase; assay: Inhibition of Aeromonas hydrophila beta lactamase CphA at pH 7.0
# Beta-lactamase [3] = molecular target: T1, Beta-lactamase; assay: Inhibition of Aeromonas hydrophila beta lactamase CphA at pH 8.0
# Beta-lactamase [4] = molecular target: T1, Beta-lactamase; assay: Inhibition of Aeromonas hydrophila beta lactamase CphA at pH 9.0
# Beta-lactamase [5] = molecular target: T1, Beta-lactamase; assay: Inhibition of Aeromonas hydrophila beta lactamase CphA at pH 10.0
# [6] = Inhibition of Aeromonas hydrophila beta lactamase CphA N116H-N220G mutant by competitive inhibition assay
# Method in brief: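 Purified double-mutant enzyme (0.03–0.7 nM) in 20 mM HEPES pH 7.0 with 20 μg/ml BSA. Imipenem was varied 20–200 μM at three inhibitor concentrations and without inhibitor, with no preincubation, at 30°C. Initial rates were Hanes-linearized to give the competitive Ki. The dizinc form was run separately with cefotaxime in 20 mM cacodylate pH 6.5, BSA, 100 μM ZnCl2.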
# T1 sequence (Q44079 whole entry): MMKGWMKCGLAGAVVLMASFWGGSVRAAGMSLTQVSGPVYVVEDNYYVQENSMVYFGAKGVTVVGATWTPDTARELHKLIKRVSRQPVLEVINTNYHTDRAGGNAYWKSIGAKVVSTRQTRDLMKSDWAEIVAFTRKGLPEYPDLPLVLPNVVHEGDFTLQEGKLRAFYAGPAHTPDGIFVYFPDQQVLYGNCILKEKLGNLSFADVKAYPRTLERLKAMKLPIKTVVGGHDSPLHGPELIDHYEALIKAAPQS
Compound,Ki (Beta-lactamase [1]) [µM],Ki (Beta-lactamase [2]) [µM],Ki (Beta-lactamase [3]) [µM],Ki (Beta-lactamase [4]) [µM],Ki (Beta-lactamase [5]) [µM],Ki [6] [µM]
O=C(O)c1ccncc1C(=O)O,1100,–,–,–,–,–
O=C(O)c1ccccn1 [2-PICOLINIC ACID],5.7,46,76,440,1100,13
"O=C(O)c1ccc(C(=O)O)nc1 [PYRIDINE-2,5-DICARBOXYLIC ACID]",420,–,–,–,–,–
O=C(O)c1cccnc1C(=O)O [QUINOLINIC ACID],200,–,–,–,–,–
